Assay outcomes: PubChem BioAssay, several laboratories
ZTA counter: blocks Epstein-Barr virus ZTA, an EBNA-1 counter-screen; P03206; ZTA-DNA binding, fluorescence polarization; inhibition, % at 11 µM; 0.15% of 320,000 active; AID 2234; in the data active = inhibition above about 33%
Target sequence (P03206 whole entry, looked up): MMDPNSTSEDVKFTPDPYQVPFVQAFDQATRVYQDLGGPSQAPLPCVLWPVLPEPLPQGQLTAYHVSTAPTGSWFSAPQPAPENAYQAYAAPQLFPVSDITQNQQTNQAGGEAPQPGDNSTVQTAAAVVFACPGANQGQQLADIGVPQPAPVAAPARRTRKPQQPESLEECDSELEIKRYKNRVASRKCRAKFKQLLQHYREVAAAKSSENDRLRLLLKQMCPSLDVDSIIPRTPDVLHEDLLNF
EBNA-1 inhibitor: blocks EBNA-1 binding to DNA | EBNA-1 DNA binding, fluorescence polarization | 0.34% of 300,000 active | inhibition, % at 14.8 µM | AID 1950; in the data active = inhibition above about 28%
EBV gp42 inh: EBV gp42 inhibition; Q1HVG2; AID 1085; inhibition, % (tested at 21.74 µM); Fluorescence polarization binding assay, mP read-out; 0.42% of 220,000 active; in the data active = inhibition above about 50%
Target sequence (Q1HVG2 whole entry, looked up): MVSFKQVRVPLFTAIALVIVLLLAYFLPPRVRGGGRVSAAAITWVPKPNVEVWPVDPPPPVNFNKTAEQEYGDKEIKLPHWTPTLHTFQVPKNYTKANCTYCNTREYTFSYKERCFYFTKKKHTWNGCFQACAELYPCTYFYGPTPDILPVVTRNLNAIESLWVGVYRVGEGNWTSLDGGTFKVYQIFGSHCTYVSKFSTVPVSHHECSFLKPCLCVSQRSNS
MEX-5 binding: C. elegans MEX-5 TCR-2 RNA binding activity; Q9XUB2; MEX-5/FITC-TCR2 RNA binding, fluorescence polarization; hits give low values; activity score (negative = inhibition of binding), % at 10 µM; 0.38% of 300,000 active; AID 1832;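 active = inhibition past about -25% in most replicates, and total fluorescence under double the plate's negative control median, limit read from the data; inconclusive = replicates evenly split on the limit, or fluorescence at least double controls; inactive = too little inhibition in most replicates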
HCV core dimer: blocks dimerization of HCV core protein | TR-FRET GST/Flag-core106 dimerization, 1536-well | inhibition, % at 5 µM | 0.33% of 300,000 active | AID 1899;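 active = inhibition above the mean of all tested compounds plus 3 SD, set per screening campaign, cut at about 45% in these data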
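Assay system: GST-tagged and Flag-tagged HCV core protein residues 1-106 / Times: compound-protein-antibody incubation 4 h at 22.5 °C / Signal: time-resolved FRET, ex 340 nm, em 617 and 671 nm / Evaluation: % inhibition based on acceptor/donor emission ratio / Benchmarks: wells lacking GST-core106 and wells with excess unlabelled core106 / Repeats: singlicate, one well per compound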
NS3 helicase inh: blocks Hepatitis C virus NS3 helicase unwinding | 0.56% of 290,000 active | inhibition, % at 10.9 µM | NS3 helicase DNA unwinding, Cy5 molecular beacon fluorescence | AID 1800;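 active = inhibition above the mean of all tested compounds plus 3 SD, set per campaign, cut at about 35% in these data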
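System: HCV NS3 helicase fragment; control set: DMSO and thioflavine S; technique: Cy5 fluorescence at 0 and 60 min, beacon hairpin quenching; reagent: beacon DNA duplex substrate plus ATP; replicates: singlicate; schedule: 1 h reaction at 25 °C, ATP-initiated; medium: MOPS buffer pH 6.5 with MgCl2, DTT, Tween20, BSA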
A number is an active result; – = inactive; ? = inconclusive; · = no result shown. Only some compounds are listed: those with a hit (about 1.7% of all), similar ones and a draw of the others.

SMILES	ZTA counter	EBNA-1 inhibitor	EBV gp42 inh	MEX-5 binding	HCV core dimer	NS3 helicase inh
CC(CN1CCCC1)OC(=O)c1ccc(Br)cc1 (stereo unspecified)	–	–	·	–	–	–
CC(C)C1Nc2ccc(S(N)(=O)=O)cc2C2C=CCC21 (stereo unspecified)	–	–	–	–	–	–
O=c1nc2s/c(=C\c3ccc(-c4ccccc4[N+](=O)[O-])o3)c(=O)n2nc1-c1ccccc1	·	·	176	–	·	43
N#Cc1cc2c(nc1Cl)CCC2	–	–	–	·	–	–
O=C(NCc1cccnc1)c1ccc(COc2cccc3ccccc23)o1	–	–	–	–	61	–
COc1ccc(CCn2c(C)cc(C(=O)COC(=O)c3ccc(NC(=O)CC#N)cc3)c2C)cc1	–	–	·	–	50	–
CCOc1cc(/C=N/NC(=O)CCCC(=O)NC2CCCCC2)ccc1O	–	–	–	–	–	–
Nc1c(C=C2C=CC(=O)C=C2)c(=O)nc2sc(CC(=O)N3CCCCC3)nn12	–	–	·	–	–	–
CCCn1c(N)c(N(CCOC)C(=O)Cc2ccc(S(=O)(=O)N3CCOCC3)s2)c(=O)[nH]c1=O	–	–	·	-26	–	·
CN(/N=C/c1cc([N+](=O)[O-])ccc1O)c1ccccc1	–	–	–	–	–	–
CCCN1C(=O)/C(=C/C=C2\N(CC)c3ccccc3C2(C)C)SC1=S	–	–	127	–	–	–
Cc1ccc2nc3sc(C(=O)NCc4ccco4)c(N)c3cc2c1	–	–	–	–	53	–
COc1ccc(N=Nc2nc3cc(Br)c(Br)cc3n2C)c(OC)c1	–	–	118	·	–	–
COc1ccccc1N1C(C)=CC(=C(C#N)c2nc3ccccc3s2)C=C1C	–	–	164	-38	–	–
C=C[C@@H]1c2cc(C)ccc2N(S(=O)(=O)c2ccc(C)cc2)[C@H](c2ccccc2C(F)(F)F)C1(C#N)C#N	–	·	·	·	·	·
CCOc1ccc(C2C(C#N)=C(N)SC(N)=C2C#N)cc1OCC	–	–	–	–	58	·
Cc1ccc(NC(=O)/C(C#N)=C/c2ccc(C)s2)c(C)c1	–	–	–	-54	–	–
Cc1ccc(CNC(=O)c2c(-c3ccccc3Cl)noc2C)cc1	–	–	·	–	–	–
COCCN(C(=O)COC(=O)C1CC1C)c1c(N)n(Cc2ccccc2)c(=O)[nH]c1=O (stereo unspecified)	–	–	·	–	–	·
Cc1ccc(S(=O)(=O)N2CCCCC2C(=O)O)s1 (stereo unspecified)	–	–	–	–	–	–
CCOC(=O)N1CCC(NC(=O)c2cccc3c2C(=O)N(c2ccc(OC)cc2)C3)CC1	–	–	–	–	59	–
CCOC(=O)C1=NNC(C(=O)c2ccc(Cl)cc2)C1c1ccc(OC)cc1 (stereo unspecified)	–	–	82	–	–	–
CC(C)CCNC(=O)C(=O)Nc1ccc2c(c1)N(S(=O)(=O)c1cccs1)CCC2	–	–	·	–	–	·
Cc1cccc(NC(=O)CSc2nc3ccc(NC(=O)CSc4nnnn4-c4ccccc4)cc3s2)c1C	–	–	–	·	–	–
CCCCn1c(O)c(N=Nc2ccccn2)c2ccccc21	–	–	–	-31	–	–
SMILES	ZTA counter	EBNA-1 inhibitor	EBV gp42 inh	MEX-5 binding	HCV core dimer	NS3 helicase inh
Cc1cc2c(cc1C)NC(c1c(C)n(C)n(-c3ccccc3)c1=O)C1=C(CC(C)(C)CC1=O)N2 (stereo unspecified)	–	–	85	–	–	–
Cc1noc(C)c1COC(=O)CCCc1c[nH]c2ccccc12	–	–	–	–	71	–
CCOc1cc(/C=N/NC(=O)c2ccc(-c3csc(Nc4ccc(C)cc4)n3)cc2)ccc1OCC(=O)O	·	·	89	·	·	–
N#CC1=C(N)N2C(=C(C#N)C1c1ccccc1)Sc1ccccc12 (stereo unspecified)	–	–	90	-33	–	–
O=C(NC1(Cc2ccccc2)CCN(CCCc2ccccc2)C1=O)c1ccccc1 (stereo unspecified)	–	·	·	·	·	·
COc1ccccc1NC(=O)C(=O)N/N=C/c1ccc([N+](=O)[O-])s1	·	·	79	–	·	–
COc1ccc(CCC(=O)Nc2cc(S(=O)(=O)N3CCCCC3)ccc2N(C)C)cc1	–	·	·	·	·	·
Cc1cc(Br)c2nc3c(c(C(=O)O)c2c1)CCCCC3	–	–	–	–	72	–
O=C(COC(=O)C1(c2ccc(F)cc2)CCCC1)NCc1ccco1	–	–	–	–	–	–
Cc1ccc(NS(=O)(=O)c2ccc(NC(=O)c3ccc(-c4ccccc4)cc3)cc2)c(C)c1	–	–	·	–	46	–
CC(Oc1ccc(Br)cc1)C(=O)Nc1ccc(N2CCOCC2)cc1N1CCOCC1 (stereo unspecified)	–	–	·	–	–	·
Cc1cccc(-n2ncc3c2CCCC3NC(=O)CCCN2CCCCC2=O)c1C (stereo unspecified)	–	–	·	–	–	–
CC(C)(C)OC(=O)N1CCC(NC(=O)c2ncn(Cc3ccccc3)c2C(=O)NC2CCN(C(=O)OC(C)(C)C)CC2)CC1	–	·	·	·	·	·
COc1ccccc1NCc1cc(=O)oc2c(C)c(O)ccc12	–	–	·	–	–	–
CC(C)(C)OC(=O)N1CCN(C(=O)c2[nH]cnc2C(=O)Nc2nccs2)CC1	–	·	·	·	·	·
O=C(Nc1ccc(S(=O)(=O)Nc2cnc3ccccc3n2)cc1)c1cc(F)c(F)cc1Cl	–	–	·	–	–	–
NC(=O)[C@H]1CC2(CC(c3cccc(NC(=O)CC(c4ccccc4)c4ccccc4)c3)=NO2)CN1C(=O)c1ccccc1C(=O)c1ccccc1 (stereo partly specified)	–	–	–	–	46	·
Cc1cc(C(F)(F)F)c(C#N)c(SCC(=O)Nc2nc3ccccc3s2)n1	–	–	–	–	–	–
CN(CC(=O)Nc1ccccc1Cl)CC(=O)c1c(N)n(Cc2ccccc2)c(=O)n(C)c1=O	–	·	·	·	·	·
Cc1ccc(N=Cc2sc(O)c3ccccc23)c(C)c1	–	–	–	-31	–	–
O=C(Cn1c2ccccc2c2nc3n(c(=O)c21)CCS3)Nc1ccccc1C(F)(F)F	–	–	–	–	–	–
O=c1c2ccccc2c(C=Nc2ccc(S(=O)(=O)N3CCCCC3)cc2)c(O)n1-c1ccc(Cl)cn1	–	–	–	–	60	–
